Calls of active or inactive are those of the source. The calls are words filed in the database; no cut-off is given here.
Legend:
Adipocyte = assay: Inhibition of isoproterenol-induced lipolysis in human subcutaneous adipocytes after 5 hrs
Mus musculus [1] = assay: Reduction of free fatty acid level in ip dosed C57/BL6 mouse plasma after 10 mins; type: functional, organism-based; conditions: C57Bl/6
How it was run: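 Male C57Bl/6 mice, 8-10 weeks (~25 g), fasted 16 hr, dosed i.p. with compound in PBS or PBS vehicle (5 ml/kg). Killed after 10 min; cardiac blood taken and serum obtained by centrifugation at 4°C. NEFA measured colorimetrically with the NEFA-C two-reagent kit, 37°C incubations, A550. Three or more experiments in triplicate; one-way ANOVA with Bonferroni.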

Rattus norvegicus = assay: Reduction of free fatty acid level in po dosed Sprague-Dawley rat plasma relative to baseline; type: functional; design: scale not given: the % may be the effect or the level left
How it was run: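 Male Sprague-Dawley rats, 7-10 weeks (~350 g), jugular vein cannulated, fasted 16 hr. Baseline blood drawn, then oral vehicle (PBS, 5% HPBCD or 0.5% methylcellulose) or drug at 2 ml/kg. Blood sampled via cannula at set times; serum NEFA assayed by NEFA-C kit, A550. Expressed as % baseline FFA, four or more independent experiments.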

Mus musculus [2] = assay: Induction of flushing response in ip dosed C57/BL6 mouse; type: organism-based, C57Bl/6; conditions: in vivo
How it was run: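 Male C57Bl/6 mice, 8-10 weeks, anesthetized with Nembutal i.p. (80 mg/10 ml/kg). Laser Doppler perfusion imaging centred on the ventral right ear. After a 3 min baseline, vehicle or agonist is given i.p. (5 ml/kg) and readings continue about 15 min. Output is % change from pre-injection baseline, 3-26 animals per group.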

Mus musculus [3] = assay: Inhibition of nicotinic acid induced flushing response in ip dosed C57/BL6 mouse; type: functional, organism-based; conditions: C57Bl/6
How it was run: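 Laser Doppler ear flushing in anesthetized male C57Bl/6 mice. Vehicle or competing agonist is given i.p. together with Nembutal, 10 min before baseline. After a 3 min baseline, nicotinic acid 30 mg/kg i.p. is injected. Response is % change from pre-nicotinic acid baseline, 5 or 11 animals per group.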

| SMILES | EC50 (Adipocyte) | Activity (Mus musculus [1]) | Activity (Rattus norvegicus) | Activity (Mus musculus [2]) | Activity (Mus musculus [3]) |
| --- | --- | --- | --- | --- | --- |
| O=C(O)c1cc(Cc2cccc(F)c2)[nH]n1 | 32.6 µM | Dose-dependent effect | 75% | Non-toxic | – |
| CC(C)c1cc(C(=O)O)n[nH]1 | – | Dose-dependent effect | 75% | Non-toxic | – |
| O=C(O)c1cccnc1 [NIACIN] | 0.9 µM | – | – | Toxic | – |
| O=C(O)c1cc(Cc2cccc(Cl)c2)[nH]n1 | – | – | – | Non-toxic | – |
| Cc1cc(C(=O)O)on1 | 5.3 µM | – | 75% | Toxic | – |

More lines, main results first:

| EC50 (Adipocyte) | SMILES | Activity (Mus musculus [1]) | Activity (Rattus norvegicus) | Activity (Mus musculus [2]) | Activity (Mus musculus [3]) |
| --- | --- | --- | --- | --- | --- |
| 1.4 µM | Cc1cc(C(=O)O)n[nH]1 | Dose-dependent effect | 75% | Toxic | – |
| 72.5 µM | O=C(O)c1cc(Cc2cccc(Cl)c2)n[nH]1 | Dose-dependent effect | 75% | – | Active |
| 103 µM | O=C(O)c1cc(Cc2cccc(Br)c2)[nH]n1 | Dose-dependent effect | 75% | Non-toxic | – |
